TRPC4 block: blocks the mouse TRPC4 cation channel; Q9QUQ5; HEK293 TRPC4beta/mu-opioid, DAMGO-evoked Fluo4 calcium flux; hits give low values; B-score at 10 µM; 300,000 compounds, 0.39% hits; AID 2247;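 active = B-score over 3 SD under the library average, no early fluorescence shift, positive overall ratio signal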
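material = TRPC4beta/mu-opioid receptor HEK293 cell line | probe or stimulus = sequential submaximal and maximal DAMGO stimulation | compound dosing = one concentration per compound | measured by = Fluo4 Ca2+ flux fluorescence | evaluation = integrated fluorescence ratio relative to baseline, converted to per-well B score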
TRPC6 activator: activators of mouse TRPC6 channel | B-score at 10 µM | HEK293-TRPC6 membrane potential dye fluorescence; hits give high values | Q61143 | 310,000 compounds, 0.13% hits;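 active = B-score of the integrated fluorescence ratio above library mean plus 3 SD, and starting fluorescence ratio within library mean plus 5 SD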;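 also: higher score means more depolarization so channel activation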
Pemphigus Ab inh: blocks pemphigus antibody binding to human desmoglein-3; AID 588358; 310,000 compounds, 0.48% hits; binding (percent of control), % at 10 µM; P32926; DSG3-coupled beads, scFv-anti-DSG3-GFP binding, flow cytometry; hits give low values;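 active = binding more than 3 SD below its plate's average and above zero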;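 also: hits lower antibody fragment binding to DSG3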
Target sequence (P32926 whole entry, looked up, the tested form may be a part): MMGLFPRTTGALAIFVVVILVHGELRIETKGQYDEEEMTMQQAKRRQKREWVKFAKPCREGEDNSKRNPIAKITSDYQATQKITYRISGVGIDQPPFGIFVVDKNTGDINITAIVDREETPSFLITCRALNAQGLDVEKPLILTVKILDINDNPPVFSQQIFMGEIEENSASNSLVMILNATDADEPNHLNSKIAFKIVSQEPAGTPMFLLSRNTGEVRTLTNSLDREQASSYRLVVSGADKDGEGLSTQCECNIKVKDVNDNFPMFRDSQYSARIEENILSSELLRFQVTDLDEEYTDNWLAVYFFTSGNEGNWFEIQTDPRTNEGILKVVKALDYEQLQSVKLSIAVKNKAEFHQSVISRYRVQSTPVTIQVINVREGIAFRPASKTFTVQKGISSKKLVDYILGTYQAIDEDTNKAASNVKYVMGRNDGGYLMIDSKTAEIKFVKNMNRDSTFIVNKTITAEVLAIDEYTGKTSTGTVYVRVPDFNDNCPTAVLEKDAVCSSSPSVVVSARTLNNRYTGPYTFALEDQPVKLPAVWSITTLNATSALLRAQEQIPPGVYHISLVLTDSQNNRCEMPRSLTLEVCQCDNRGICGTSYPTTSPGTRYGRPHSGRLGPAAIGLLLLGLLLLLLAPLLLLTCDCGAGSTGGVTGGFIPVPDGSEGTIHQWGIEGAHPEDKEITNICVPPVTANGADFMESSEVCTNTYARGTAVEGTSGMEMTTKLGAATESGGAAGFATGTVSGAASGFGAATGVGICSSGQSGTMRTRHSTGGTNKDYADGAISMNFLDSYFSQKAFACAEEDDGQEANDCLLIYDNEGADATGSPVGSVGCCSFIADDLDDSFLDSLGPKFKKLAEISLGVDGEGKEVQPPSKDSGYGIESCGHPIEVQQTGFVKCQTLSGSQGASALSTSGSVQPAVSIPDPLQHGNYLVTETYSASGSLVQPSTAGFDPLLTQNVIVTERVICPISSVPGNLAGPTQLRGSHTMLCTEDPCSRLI
TRPC4 potent: allosterically enhances the mouse TRPC4 cation channel; Q9QUQ5; HEK293 TRPC4beta/mu-opioid, DAMGO EC20, Fluo-4 Ca2+ flux; hits give high values; B-score at 10 µM; 310,000 compounds, 0.42% hits; AID 2227;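 active = B-score of calcium response area above 5 SD of library B-scores, with initial fluorescence ratio within 5 SD of library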;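 also: B-score of integrated fluorescence ratio over time as area under calcium response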
TRPC4 act: activators of mouse TRPC4 channel; Q9QUQ5; HEK293 TRPC4beta/mu-opioid, Fluo4 calcium fluorescence; hits give high values; B-score at 10 µM; 310,000 compounds, 0.49% hits;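 active = B-score above 5 SD of library B-scores, and initial fluorescence ratio not above library mean plus 5 SD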;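 also: positive B-score marks a calcium rise read as TRPC4 activation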
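Incubation: 45 min room-temperature Fluo4 loading, 110 s read / System: HEK293 cells stably co-expressing mouse TRPC4beta and mu-opioid receptor / Signal: Fluo4 fluorescence, kinetic / Control set: buffer (low) and maximal DAMGO (high) / Measure: integrated baseline-normalised fluorescence ratio, converted to per-well B score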
TRPC6 inhibitor: inhibitors of mouse TRPC6 channel; Q61143; 310,000 compounds, 1.1% hits; HEK293-TRPC6, membrane potential dye, ACh-evoked depolarization; hits give low values; B-score at 10 µM; AID 2553;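 active = B-score under library mean minus 3 SD, initial fluorescence not abnormally high, positive integrated signal ratio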;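 also: B-score derived from integrated fluorescence ratio over the kinetic read; more negative B-score means stronger inhibition of depolarization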
Starred values were filed as active, the others as inactive; i = inactive; nt = no result given. This is a sample that favours compounds with a hit; in the whole collection about 2.5% have one here.

SMILES	TRPC4 block	TRPC6 activator	Pemphigus Ab inh	TRPC4 potent	TRPC4 act	TRPC6 inhibitor
Cc1cccc(CN2CCCC(C(=O)N3CCc4ccccc4C3)C2)c1 (configuration not stated)	i	i	97	i	70*	i
COc1cccc(/C=C2\SC(=S)N(NS(=O)(=O)c3ccc(C)cc3)C2=O)c1OC	-6*	i	103	i	i	i
Cc1ccc(NC2CCCN(C(=O)c3cnc4ccccn4c3=O)C2)cc1C (configuration not stated)	i	i	85	i	i	i
CN(C)CCN(C(=O)c1cc(Cl)sc1Cl)c1nc2ccc(F)cc2s1	i	i	131	i	i	i
CCOC(=O)c1c(NC(=O)C(C)Sc2nnc(C)c(=O)[nH]2)sc2c1CCCC2 (configuration not stated)	-6*	i	99	i	i	i
CCOc1cc(/C=C2\N=C(SCC)SC2=O)cc([N+](=O)[O-])c1OC(C)=O	i	i	98	i	i	i
O=C(O)C1CCN(S(=O)(=O)c2ccc3[nH]ccc3c2)CC1	nt	nt	105	nt	nt	nt
CN(CCc1ccccn1)C(=O)CC1C(=O)NCCN1Cc1ccc(-c2ccccc2)cc1 (configuration not stated)	i	i	114	i	160*	i
COc1ccc(-n2c(C)cc(/C=C3\SC(=S)N(Cc4ccco4)C3=O)c2C)cc1	i	i	108	i	i	i
O=c1oc2ccccc2c(O)c1/C=C1\C=Nc2ccccc21	i	i	nt	i	85*	i
COc1ccc(C(=O)N2CCN(c3c(C)cccc3C)CC2)cc1OC	i	i	107	17*	i	i
O=C(NN=C1CCCC1)c1cccc(Br)c1	i	i	96	i	i	i
CC1CCCN(C2=C(NS(=O)(=O)c3ccc(Br)cc3)C(=O)c3ccccc3C2=O)C1 (configuration not stated)	i	i	99	16*	i	i
Cc1cc(C)c(NC(=S)N(C)C)c(C)c1	i	i	104	i	i	i
CN(C)CC/C=C1/c2ccc(F)cc2Sc2ccc(Cl)cc21	i	i	111	i	i	-5.8*
CCOC(=O)C1(CC2CCCCO2)CCN(Cc2c(C)cc(C)cc2-n2cccn2)CC1 (configuration not stated)	i	i	95	i	106*	i
O=c1cc(-c2ccccc2)nc(Sc2ccc([N+](=O)[O-])cc2[N+](=O)[O-])[nH]1	i	i	81*	i	i	i
O=C(NNS(=O)(=O)c1ccc(F)cc1)C1CCN(S(=O)(=O)c2ccccc2)CC1	i	i	102	i	i	i
COc1ccc(NS(=O)(=O)c2cccc(C(=O)NCc3cccnc3)c2)cc1	i	i	122	i	i	i
c1ccc(-n2nnnc2-c2cccc3ccccc23)cc1	nt	nt	98	nt	nt	nt
CSc1ccc2nnc(-c3cccc(F)c3)n2n1	i	i	103	21*	i	i
OCCN(CCO)c1ncnc2c1sc1nc(N3CCOCC3)c3c(c12)CCCC3	i	i	nt	15*	i	i
O=C(/C=C/c1ccc(Cl)cc1)NCc1cccs1	i	i	99	i	i	i
COCc1ccc(CN2CCCC(C(=O)Nc3ccc(-c4cscn4)cc3)C2)o1 (configuration not stated)	i	i	96	i	i	i
N#Cc1c(N)nc(Sc2ccc(Cl)cc2)c(C#N)c1-c1ccccc1Cl	i	i	108	i	i	i
SMILES	TRPC4 block	TRPC6 activator	Pemphigus Ab inh	TRPC4 potent	TRPC4 act	TRPC6 inhibitor
CCn1c(N2CCN(CC(=O)Nc3cccc(C)c3C)CC2)nc2ccccc21	i	i	102	i	147*	i
CCOc1ccccc1N(CC(=O)NCCSc1ccccc1)S(C)(=O)=O	i	i	81	i	i	i
N=c1c(C(=O)NCC2CCCO2)cc2c(=O)n3ccccc3nc2n1Cc1ccc(Cl)cc1 (configuration not stated)	i	i	130	29*	i	i
COc1ccc(C2(O)CN(c3ccccc3)C3=[N+]2CCS3)cc1OC (configuration not stated)	i	i	114	i	i	i
CCOc1ccc(CCNC(=O)CCn2ccc3cc(S(=O)(=O)N4CCCC4)ccc32)cc1	i	i	101	i	i	i
O=C(COc1ccccc1)Nc1nc(-c2cccs2)cs1	i	i	103	i	i	i
CCOC(=O)C1=C(C)N=c2s/c(=C/c3cccc([N+](=O)[O-])c3O)c(=O)n2C1c1ccc(OC)cc1OC (configuration not stated)	i	i	123	i	i	-5.2*
O=C(CSc1nc(-c2ccccc2Cl)ns1)NCc1ccc2c(c1)OCO2	i	i	75*	i	i	i
CCC(C)n1c(SCC(=O)Nc2cc(C)on2)nc2ccccc2c1=O (configuration not stated)	i	i	106	i	44*	i
CN(Cc1ccccc1)S(=O)(=O)c1ccc(C(=O)Nc2nnc(C3CC3)o2)cc1	i	i	58*	i	i	i
C/C(=N\NC(=O)c1cccc(S(=O)(=O)N2CCOCC2)c1)c1ccc(OCC(=O)N(C)C)cc1	i	i	101	i	i	i
CN(C1=C(N2CCCCC2)C(=O)c2ccccc2C1=O)c1ccccc1	i	i	104	i	i	-7.2*
CCCCn1c(NCc2ccc(N(C)C)cc2)nc2ccccc21	-6*	i	92	i	i	i
CCOCc1cn(CC(=O)c2ccc(Cl)cc2)c(C)nc1=N	-8*	i	110	i	i	i
Cc1ccc(OCCN(C)C(=O)C2CCC(=O)N(CC3CCCCC3)C2)cc1 (configuration not stated)	i	i	102	i	i	i
O=[N+]([O-])c1ccc(N2CCN(CCOc3nonc3-c3ccccc3)CC2)c(Cl)c1	i	i	124	17*	i	i
NC1=NC(=O)/C(=C\c2cc([N+](=O)[O-])ccc2Cl)S1	i	i	104	i	i	i
CN(C)S(=O)(=O)N1CCN(c2ccc([N+](=O)[O-])c(NC3CC3)c2)CC1	i	i	105	10*	i	i
CC(C)NC(=O)N(C)C[C@H]1Oc2ccc(NC(=O)Nc3ccccc3)cc2C(=O)N([C@@H](C)CO)C[C@@H]1C	nt	nt	101	nt	nt	nt
CC(C)CN1CCN(Cc2nc(C(C)C)cs2)CC1CCO (configuration not stated)	i	i	-8.8*	i	i	i

Screening results (PubChem)
